Reference: ChEMBL document CHEMBL1123791, “3'-substituted 2',3'-dideoxynucleoside analogues as potential anti-HIV (HTLV-III/LAV) agents” (J Med Chem, 1987)

Assays:
MT4 [1] = assay: Protection was determined by evaluation of cluster morphology and reclustering properties in […] at 5 uM concentration; Range is 40-60; assay type: functional, Homo sapiens
MT4 [2] = assay: Toxicity was determined by evaluation of cluster morphology and reclustering properties in mock infected MT-4 cells at 0.2 uM concentration; assay type: cell-based; conditions: human, mt4, 0.2 µM
MT4 [3] = assay: Toxicity was determined by evaluation of cluster morphology and reclustering properties in mock infected MT-4 cells at 125 uM concentration; Range is 10-40; assay type: cell-based; conditions: human, mt4, 125 µM
Procedure, shortened: (§1)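 Mock-infected MT4 cells were seeded at 2.5×10^5 cells/mL with compound at 125–0.00032 µM and cultured 5 days at 37 °C. Cluster morphology was scored microscopically, then cells were dispersed by pipetting and reclustering read after 4 h. Scoring: ++ >90%, + 10–40%, − <10% toxicity.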

MT4 [4] = assay: Protection was determined by evaluation of cluster morphology and reclustering properties in mock infected MT-4 cells at 125 uM concentration; assay type: functional, Homo sapiens; conditions: in the assay text read “HIV infected” for “mock infected”
Procedure, shortened: (§2)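 MT4 cells infected with HIV (300 CCID50/well) were seeded at 2.5×10^5 cells/mL with compound at 125, 5, 0.2, 0.008 or 0.00032 µM and kept 5 days at 37 °C. Clusters were scored microscopically, dispersed by pipetting, and reclustering assessed after 4 h at 37 °C. Scoring: +++ >90% protection.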

MT4 [5] = assay: Toxicity was determined by evaluation of cluster morphology and reclustering properties in mock infected MT-4 cells at 5 uM concentration; assay type: cell-based; conditions: human, mt4, 5 µM; procedure, shortened: as §1
ATH-8 cell line [6] = assay: Required dose to reduce viability of normal uninfected ATH8 cells.; assay type: functional; conditions: Homo sapiens, read-out: ID50 (the source's name)
MT4 [7] = assay: Protection was determined by evaluation of cluster morphology and reclustering properties in […] MT-4 cells at 0.2 uM concentration; Range is 10-40; assay type: functional, Homo sapiens; procedure, shortened: as §2
ATH-8 cell line [8] = assay: Protection of ATH8 cells against the cytopathic effect of HIV.; assay type: functional; conditions: Homo sapiens, read-out: ED50 (the source's name)
MT4 [9] = assay: Protection was determined by evaluation of cluster morphology and reclustering properties in […] MT-4 cells at 0.2 uM concentration; assay type: functional, Homo sapiens
MT4 [10] = assay: Protection was determined by evaluation of cluster morphology and reclustering properties in […] MT-4 cells at 125 uM concentration; Range is 40-60; assay type: functional, Homo sapiens
MT4 [11] = assay: Protection was determined by evaluation of cluster morphology and reclustering properties in […] MT-4 cells at 5 uM concentration.; assay type: functional, Homo sapiens; procedure, shortened: as §2
[12] = Therapeutic index (Ratio = ID50/ED50).
MT4 [13] = assay: Protection was determined by evaluation of cluster morphology and reclustering properties in […] at 0.008 uM concentration.; assay type: functional, Homo sapiens
MT4 [14] = assay: Toxicity was determined by evaluation of cluster morphology and reclustering properties in mock infected MT-4 cells at 125 uM concentration; assay type: cell-based; conditions: human, mt4, 125 µM
MT4 [15] = assay: Toxicity was determined by evaluation of cluster morphology and reclustering properties in mock infected MT-4 cells at 5 uM concentration; Range is 10-40; assay type: cell-based; conditions: human, mt4, 5 µM
MT4 [16] = assay: Protection was determined by evaluation of cluster morphology and reclustering properties in […] MT-4 cells at 5 uM concentration; Range is 10-40; assay type: functional, Homo sapiens; procedure, shortened: as §2
MT4 [17] = assay: Toxicity was determined by evaluation of cluster morphology and reclustering properties in mock infected MT-4 cells at 0.00032 uM concentration; assay type: cell-based; conditions: human, mt4, 0.00032 µM; procedure, shortened: as §1
MT4 [18] = assay: Toxicity was determined by evaluation of cluster morphology and reclustering properties in mock infected MT-4 cells at 0.008 uM concentration; assay type: cell-based; conditions: human, mt4, 0.008 µM; procedure, shortened: as §1
MT4 [19] = assay: Protection was determined by evaluation of cluster morphology and reclustering properties in […] MT-4 cells at 0.00032 uM concentration; Range is 10-40; assay type: functional, Homo sapiens; procedure, shortened: as §2
MT4 [20] = assay: Protection was determined by evaluation of cluster morphology and reclustering properties in […] at 0.008 uM concentration; Range is 40-60; assay type: functional, Homo sapiens; procedure, shortened: as §2
MT4 [21] = assay: Toxicity was determined by evaluation of cluster morphology and reclustering properties in mock infected MT-4 cells at 0.008 uM concentration; Range is 10-40; assay type: cell-based; conditions: human, mt4, 0.008 µM; procedure, shortened: as §1
MT4 [22] = assay: Protection was determined by evaluation of cluster morphology and reclustering properties in […] MT-4 cells at 0.008 uM concentration; Range is 10-40; assay type: functional, Homo sapiens; procedure, shortened: as §2

SMILES	Toxicity (MT4 [2])	Toxicity (MT4 [5])	IC50 (ATH-8 cell line [6])	EC50 (ATH-8 cell line [8])	Protection (MT4 [9])	Protection (MT4 [11])	selectivity ratio [12]	Protection (MT4 [13])	Toxicity (MT4 [14])	also measured
Cc1cn([C@H]2C[C@H](N=[N+]=[N-])[C@@H](CO)O2)c(=O)nc1N	< 10%	< 10%	> 100 µM	> 100 µM	–	–	–	–	–	Protection (MT4 [1]): 40%; Toxicity (MT4 [3]): 10%; Protection (MT4 [4]): >90%; Protection (MT4 [7]): 10%
NCC1C=CC(n2ccc(N)nc2=O)O1 (stereo unspecified)	< 10%	< 10%	> 500 µM	260 µM	<10%	<10%	> 1.9	–	–	Toxicity (MT4 [3]): 10%; Protection (MT4 [10]): 40%
CO[C@H]1C[C@H](n2cc(C)c(=O)[nH]c2=O)O[C@@H]1CO	< 10%	–	88 µM	> 100 µM	<10%	–	< 0.9	<10%	> 90%	Toxicity (MT4 [15]): 10%; Protection (MT4 [16]): 10%
Cc1cn([C@H]2CC[C@@H](CO)O2)c(=O)[nH]c1=O	< 10%	< 10%	> 2000 µM	100 µM	–	>90%	> 20	<10%	< 10%	Protection (MT4 [7]): 10%
Cc1cn([C@H]2C[C@H](N=[N+]=[N-])[C@@H](CO)O2)c(=O)[nH]c1=O (stereo in doubt; 1a) [ZIDOVUDINE]	–	–	45 µM	2.4 µM	>90%	–	19	–	–	Toxicity (MT4 [17]): < 10%; Toxicity (MT4 [14]; 125 µM): > 90%; Toxicity (MT4 [18]): < 10%; Toxicity (MT4 [5]; 5 µM): > 90%; Protection (MT4 [19]): 10%; Protection (MT4 [20]): 40%
Cc1cn([C@H]2C[C@H](F)[C@@H](CO)O2)c(=O)[nH]c1=O [ALOVUDINE]	> 90%	> 90%	15 µM	1.4 µM	–	–	10	–	> 90%	Toxicity (MT4 [17]): < 10%; Toxicity (MT4 [21]): 10%; Protection (MT4 [22]): 10%; Protection (MT4 [19]): 10%
Nc1ccn([C@H]2C[C@H](O)[C@@H](CO)O2)c(=O)n1 [DOXECITINE]	< 10%	–	> 100 µM	> 100 µM	<10%	<10%	–	<10%	> 90%	Toxicity (MT4 [15]): 10%
Cc1cn([C@H]2C[C@H](O)[C@@H](CO)O2)c(=O)[nH]c1=O [DOXRIBTIMINE]	< 10%	< 10%	> 100 µM	> 100 µM	<10%	<10%	–	–	< 10%	Protection (MT4 [10]): 40%
